Screening data deposited in PubChem BioAssay by several laboratories.
OXTR potentiate = human OXTR potentiators, primary screen, fluorescence, CHO-OTR cells, Fluo-8 calcium; Oxytocin receptor (Homo sapiens), P30559; 0.061% of 320,000 active; Fluo-8 calcium fluorescence, potentiator mode; 0% = oxytocin EC15, 100% = EC100; activation, % at 3 µM; AID 2445, 2010;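 active = activation above that plate's cutoff, the mean activation of tested compounds plus 3 SD, cut at about 6.6% in these data, passing the limit was not always enough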
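System: human OTR in CHO cells; Also added: sub-maximal oxytocin, roughly EC15; Timing: compound 6 min at room temperature before oxytocin, 100 s read; Technique: Fluo-8 intracellular calcium fluorescence, ex 470-495, em 515-575 nm; Controls: oxytocin EC15 low and EC100 high; Replication: singlicate.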
TRPML3 ag = human TRPML3 channel agonists, primary screen, cell-based, HEK293 TRPML3-YFP, Fluo-8 calcium fluorescence, 3 µM; Mucolipin-3 (Homo sapiens), Q8TDD5; 100% = the carbachol control signal; activation, % at 3 µM; 0.29% of 220,000 active; AID 1448, 2008;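 active = activation above its plate's cutoff, the mean activation of the plate's test wells plus 3 SD, cut at about 12% in these data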
Target sequence (Q8TDD5 whole entry, looked up): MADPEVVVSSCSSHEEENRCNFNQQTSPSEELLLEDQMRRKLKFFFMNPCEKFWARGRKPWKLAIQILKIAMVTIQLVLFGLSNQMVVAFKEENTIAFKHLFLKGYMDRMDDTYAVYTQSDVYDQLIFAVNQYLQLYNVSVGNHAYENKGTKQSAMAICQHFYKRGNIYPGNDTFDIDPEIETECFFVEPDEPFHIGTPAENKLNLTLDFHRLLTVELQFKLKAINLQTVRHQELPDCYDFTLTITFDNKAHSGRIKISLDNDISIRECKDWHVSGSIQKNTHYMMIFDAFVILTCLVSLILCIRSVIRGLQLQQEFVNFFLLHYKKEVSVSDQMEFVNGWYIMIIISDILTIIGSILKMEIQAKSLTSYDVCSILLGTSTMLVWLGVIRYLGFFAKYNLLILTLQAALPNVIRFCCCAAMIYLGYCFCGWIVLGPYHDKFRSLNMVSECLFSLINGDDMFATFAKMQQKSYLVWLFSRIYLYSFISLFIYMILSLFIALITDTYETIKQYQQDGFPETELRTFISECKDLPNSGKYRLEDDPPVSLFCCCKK
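Test system: HEK293 cells stably carrying human TRPML3-YFP; Doses: single dose, 3 µM final nominal compound, 0.3% DMSO final; Schedule: dye loading 1 h 37 °C then 30 min ambient, 125 s read; Technique: Fluo-8 calcium fluorescence; Benchmarks: high control carbachol 87 µM, low control DMSO.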
V1aR counter = agonists of human V1a receptor, primary screen, counter-screen for OXTR agonist project, fluorescence, CHO-V1R cells. Fluo-8 calcium fluorescence, agonist mode; 0% DMSO, 100% 3 nM vasopressin. activation, % at 3 µM. 0.25% of 320,000 active;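 active = activation above the mean activation of all tested compounds plus 3 SD, per screening run, cut at about 20% in these data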;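 note: signal is peak over basal fluorescence ratio across a 100 second FLIPR read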
TRPN1 ag = zebrafish TRPN1 channel agonists, primary screen, cell-based, HEK293, calcium fluorescence. transient receptor potential cation channel N1 (TRPN1/NompC), Danio rerio. HEK293 zebrafish TRPN1-YFP, Fluo-8 calcium fluorescence; 100% = response to 87 µM carbachol. activation, % at 3 µM. 0.18% of 220,000 active. AID 1424, 2008;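 active = activation above its plate's cutoff, the mean activation of test wells on that plate plus 3 SD, cut at about 19% in these data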
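Assay system: Zebrafish TRPN1-YFP in HEK293 cells | Incubation: Dye loading 1 h at 37 °C, then 30 min room temperature | Measured by: Kinetic Fluo-8 fluorescence, ex 470-495, em 515-575 nm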
CRFR2-BP ag = agonists of CRF-BP/CRF-R2 complex, primary screen, cell-based, HEK293, calcium dye fluorescence, uHTS; calcium dye fluorescence (FLIPR); percent of saturating CRF peptide response; CRF-binding protein / CRF receptor 2 complex (human); activation, % at 13.2 µM; 0.46% of 350,000 active;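 active = activation of at least 50%, plus an integration ratio under a set limit after plate pattern correction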
OXTR ag = human OXTR agonists, primary screen, fluorescence, CHO-OTR cells, Fluo-8 calcium; 0.32% of 320,000 active; Oxytocin receptor (Homo sapiens), P30559; activation, % at 3 µM; Fluo-8 calcium fluorescence; normalized: DMSO 0%, oxytocin 100%;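 active = activation above the mean of all tested compounds plus 3 SD, cutoff set per screening run, cut at about 20% in these data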;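 note: peak over basal fluorescence ratio from a 100 s FLIPR kinetic read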
OXTR pot cf = human OXTR potentiators, confirmation, fluorescence, CHO-OTR cells, triplicate; shares compounds with OXTR potentiate; Fluo-8 calcium fluorescence, potentiation; scaled from low-dose to maximal oxytocin; activation, % at 3 µM; 180 tested, under 10 active;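 active = mean percent activation over triplicates above a cutoff set from solvent-only control plates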;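 note: compounds tested in the presence of an EC15 dose of oxytocin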
V1aR agonist cf = V1a receptor agonists, calcium signal, confirmation, Fluo-8 calcium fluorescence, CHO-V1R cells; shares compounds with V1aR counter; agonist; activation, % at 3 µM; 20% of 180 active; AID 434964, 2010;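 active = average activation exceeds primary screen hit cutoff, cut at about 21% in these data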;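 note: peak over basal fluorescence ratio during a 100 s FLIPR read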
OXTR counter = human OXTR agonists, counter-screen for V1R agonist project, fluorescence, CHO-OTR cells, triplicate | activation, % at 3 µM | AID 434969, 2010 | Fluo-8 calcium fluorescence | 10% of 180 active | shares compounds with V1aR counter;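 active = mean activation over three repeats above the cutoff from the earlier oxytocin receptor agonist screen, cut at about 20% in these data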;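 note: peak over minimum fluorescence ratio within a 100 second FLIPR read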
Each line names hits and unclear results; the compound was inactive in the other large screens (follow-up assays come after a bar, where shown). Compounds with a hit are over-represented: about 0.83% of the library has one in this group of screens.

COc1cccc(C(=O)NCCN2CCN(c3ccccc3)CC2)c1	none (no result: TRPML3 ag, TRPN1 ag)
CCn1cc(C(=O)N2CCN(c3ccc(OC)cc3)CC2)c(=O)c2cc(S(=O)(=O)N3CCOCC3)ccc21	none (no result: TRPML3 ag, TRPN1 ag)
O=C(Nc1ccccc1)Nc1ccc(Cl)c([N+](=O)[O-])c1	none
COc1ccc(/C=C\C(=O)O[C@@H]2C(O)C(O[C@@H]3OC(C)[C@H](O[C@@H]4OCC(O[C@H]5O[C@H](CO)[C@@H](O)C(O)C5O)C(O)C4O)C(O)C3O)[C@H](OC(=O)[C@]34CCC(C)(C)C[C@@H]3C3=CCC5[C@@]6(C)CC(O)C(O[C@@H]7OC(CO)C(O)[C@H](O)[C@H]7O)[C@@](C)(C(=O)O)C6CC[C@@]5(C)[C@]3(CO)CC4)O[C@H]2C)cc1 (some centres not stated)	V1aR counter 73, CRFR2-BP ag 132 (no result: TRPML3 ag, TRPN1 ag) | V1aR agonist cf 79 | OXTR counter 44
COc1cc2c3c(cccc3c1)C(=O)N(CCN1CCCC1)C2=O	none (no result: OXTR potentiate, TRPML3 ag, V1aR counter, TRPN1 ag, OXTR ag)
COC(=O)c1cccc(NC(=O)NC(=O)c2ccccc2Cl)c1	none
O=C(Nc1csc([N+](=O)[O-])c1)Nc1c(Cl)cccc1Cl	none
CNC(=O)c1[nH]cnc1C(=O)Nc1ccccn1	V1aR counter 43 | V1aR agonist cf inactive | OXTR counter inactive
Cc1ccc2[nH]c(C(=O)N/N=C/c3ccccc3O)c(C)c2c1	V1aR counter 22 (no result: TRPML3 ag, TRPN1 ag) | V1aR agonist cf inactive | OXTR counter inactive
CCc1ccc(N=Nc2ccc(O)c3[nH]cnc23)cc1	V1aR counter 23 (no result: TRPML3 ag, TRPN1 ag) | V1aR agonist cf 26 | OXTR counter inactive
CCCNS(=O)(=O)c1ccc(Oc2ncc(C(F)(F)F)cc2Cl)cc1	V1aR counter 23, CRFR2-BP ag 81 | V1aR agonist cf inactive | OXTR counter inactive
Nc1c(C(=O)Nc2nccs2)sc2nc(-c3cccs3)cc(C(F)(F)F)c12	V1aR counter 34, CRFR2-BP ag 68 | V1aR agonist cf 24 | OXTR counter 34
Cc1ccc(CNC(=O)c2cccc3c2C(=O)c2ccc(N4CCCCC4)cc2S3(=O)=O)cc1	V1aR counter 22, CRFR2-BP ag 57 (no result: TRPML3 ag, TRPN1 ag) | V1aR agonist cf inactive | OXTR counter inactive
Cc1nc2ccc(S(=O)(=O)NCC(=O)Nc3ccc(F)cc3)cc2s1	none (no result: TRPML3 ag, TRPN1 ag)
COc1ccc(OC)c(C2=NS(=O)(=O)N(C)C(C(=O)NCc3cccs3)=C2)c1	V1aR counter 22 (no result: TRPML3 ag, TRPN1 ag) | V1aR agonist cf inactive | OXTR counter 25
CCSc1nnc(NC(=O)C2CCCN(C(=O)c3ccc(Cl)cc3)C2)s1 (configuration not stated)	none (no result: OXTR potentiate, TRPML3 ag, V1aR counter, TRPN1 ag, OXTR ag)
COC(=O)[C@H](Cc1c[nH]c2ccccc12)NC(=O)Cc1c[nH]c2ccccc12	V1aR counter 21 (no result: TRPML3 ag, TRPN1 ag) | V1aR agonist cf inactive | OXTR counter inactive
OC(COc1ccc(F)cc1Cl)CN1CCC(Cc2ccccc2)CC1 (configuration not stated)	V1aR counter 22 (no result: TRPML3 ag, TRPN1 ag) | V1aR agonist cf inactive | OXTR counter inactive
Cc1ccc(C)c(NC(=O)CCN2C(=O)C3CC=CCC3C2=O)c1 (configuration not stated)	OXTR potentiate 15 (no result: TRPML3 ag, TRPN1 ag) | OXTR pot cf inactive
COc1ccc(CCNc2nc3ccccc3n3nnnc23)cc1OC	none
O=C(Nc1cccc(Cl)c1)Nc1ccc2nccnc2c1	V1aR counter 23 (no result: TRPML3 ag, TRPN1 ag) | V1aR agonist cf inactive | OXTR counter inactive
ONC(=Nc1ccccc1Cl)c1ccccc1Cl	V1aR counter 20 | V1aR agonist cf inactive | OXTR counter inactive
Oc1ccc(Cl)cc1CNCc1ccc(Cl)cc1	none (no result: TRPML3 ag, TRPN1 ag)
Cc1ccnc(NC(=S)N2CCN(c3cccc(C(F)(F)F)c3)CC2)c1	none (no result: TRPML3 ag, TRPN1 ag)
OCc1ccccc1OCCCOc1cccc2cccnc12	none (no result: TRPML3 ag, TRPN1 ag)
Cc1ccc(OCC(=O)OCC(=O)NC2CCCCCC2)cc1C	none (no result: OXTR potentiate, TRPML3 ag, V1aR counter, TRPN1 ag, OXTR ag)
Cc1ccc(N=c2ssnc2Cl)cc1	none
CCc1ccc(NC(=O)N(CCCN2CCOCC2)C(C)c2cc3cccc(OC)c3o2)cc1 (configuration not stated)	V1aR counter 22 | V1aR agonist cf inactive | OXTR counter inactive
COc1ccc(C(=O)/C(C#N)=N/Nc2ccccc2[N+](=O)[O-])cc1	none
CS(=O)(=O)c1ccc(Cl)c(NC(=O)COC(=O)CCc2c[nH]c3ccccc23)c1	V1aR counter 28 (no result: TRPML3 ag, TRPN1 ag) | V1aR agonist cf inactive | OXTR counter inactive
CCc1ccc(NC(=S)NC2CC3CCCC(C2)N3Cc2ccccc2)cc1 (configuration not stated)	none
CC(Oc1ccc2ccc(=O)oc2c1)C(=O)N1CCOCC1 (configuration not stated)	V1aR counter 21 (no result: TRPML3 ag, TRPN1 ag) | V1aR agonist cf inactive | OXTR counter inactive
CCOc1ccc(NC2=NCC(=O)N2CCc2ccccc2)cc1	V1aR counter 20 | V1aR agonist cf inactive | OXTR counter inactive
CC(=O)C1CCC2C3CCC4CC(=O)CCC4(C)C3C(C)(O)CC12C (configuration not stated)	none (no result: OXTR potentiate, TRPML3 ag, V1aR counter, TRPN1 ag, OXTR ag)
CCOc1ccc(C(=O)N2CCc3ccccc32)cc1	OXTR potentiate 12 (no result: TRPML3 ag, TRPN1 ag) | OXTR pot cf inactive
O=C1CCC(C(=O)N2CCCCCC2)CN1Cc1cccc(C(F)(F)F)c1 (configuration not stated)	none (no result: TRPML3 ag, TRPN1 ag)
Cc1ccc(-c2c(C(=O)N/N=C/c3ccco3)nnn2-c2nonc2N)cc1	V1aR counter 28 (no result: TRPML3 ag, TRPN1 ag) | V1aR agonist cf inactive | OXTR counter inactive
C=CC[C@H](CC(=O)NCCO)C(=O)N[C@H](COC(=O)[C@@H](CC=C)Cc1ccc(F)cc1)Cc1ccccc1	none (no result: TRPML3 ag, TRPN1 ag)
